In general, LD50 refers to the dose at which mortality reaches 50%.

The subject of one data set is Bacillus subtilis. The experiment in a line: Antibacterial activity against Bacillus subtilis at 50 mg/disk after 24 to 28 hrs by agar disk diffusion method. Type of data set: functional. In general terms: Agar diffusion results depend on both activity and mobility in agar.
A further data set relates to Lactococcus lactis. The experiment in a line: Antibacterial activity against Streptococcus lactis at 50 mg/disk after 24 to 28 hrs by agar disk diffusion method. It is filed as functional.
A further data set has as its system Escherichia coli. The experiment in a line: Antibacterial activity against Escherichia coli at 50 mg/disk after 24 to 28 hrs by agar disk diffusion method. It is filed as functional.
Another data set relates to Pseudomonas aeruginosa. The data set can be described thus: Antibacterial activity against Pseudomonas aeruginosa at 50 mg/disk after 24 to 28 hrs by agar disk diffusion method. Type of data set: functional.
For a further data set, the system named is Candida albicans. The experiment in a line: Antifungal activity against Candida albicans at 50 mg/disk after 5 days by agar disk diffusion method. Type of data set: functional.
A further data set concerns Nakaseomyces glabratus. The experiment in a line: Antifungal activity against Candida glabrata at 50 mg/disk after 5 days by agar disk diffusion method. It is filed as functional.
Data set [1] has as its system HepG2. The experiment in a line: Antitumor activity against human HepG2 cells xenografted in Swiss albino mouse assessed as increase of mouse survival at 10 ug/kg, ip for 10 days (reference value: 22 +/- 1.90 day). It is filed as functional. For orientation: Xenograft models place foreign cells or tissue in a host animal.
For data set [2], the system named is HepG2. The experiment in a line: Antitumor activity against human HepG2 cells xenografted in Swiss albino mouse assessed as increase mouse life span at 10 ug/kg, ip for 10 days relative to control. Type of data set: functional.
In data set [3] the test system is HeLa. The data set can be described thus: Antitumor activity against human HeLa cells xenografted in Swiss albino mouse assessed as increase of mouse survival at 10 ug/kg, ip for 10 days (reference value: 22 +/- 1.90 day). It is filed as functional.
For data set [4], the system named is HeLa. The experiment in a line: Antitumor activity against human HeLa cells xenografted in Swiss albino mouse assessed as increase mouse life span at 10 ug/kg, ip for 10 days relative to control. It is filed as functional.
The subject of data set [5] is Mus musculus. The data set can be described thus: Acute toxicity in human HepG2 cells xenografted ip dosed Swiss albino mouse assessed as mortality measured up to 2 weeks. Type of data set: organism-based. As to conditions: in vivo, 336 h. The method in brief: (§1)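 Adult Swiss albino mice were fasted 12 h and randomised into groups of 10. Each group got one i.p. dose from a graded series, given at 1 ml/kg body weight; controls got vehicle alone. Food and water were returned right after dosing. Mortality was followed for up to two weeks, and LD50 was taken as the dose giving 50% mortality.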

Data set [6] has as its system Mus musculus. The experiment in a line: Acute toxicity in human HeLa cells xenografted ip dosed Swiss albino mouse assessed as mortality measured up to 2 weeks. Particulars: in vivo, 336 h. It is filed as organism-based. The method, boiled down:
as §1

Consider `CSc1nc2c(c(=O)[nH]1)C(c1ccc([N+](=O)[O-])cc1)C1=C(CC(C)(C)CC1=O)N2[C@@H]1O[C@H](COC(C)=O)[C@H](OC(C)=O)[C@H](OC(C)=O)[C@H]1OC(C)=O` (stereo partly specified), for which the “diameter of the inhibition zone (DIZ)” value in the data set on Bacillus subtilis is listed as 20 mm; in the data set on Lactococcus lactis, 19 mm; in the data set with Escherichia coli, 25 mm; with Pseudomonas aeruginosa, 23 mm; with Candida albicans it was 7 mm; in the data set on Nakaseomyces glabratus, 8 mm.
In the case of `CC1(C)CC(=O)C2=C(C1)Nc1nc(N/N=C\c3ccc(Cl)cc3)[nH]c(=O)c1C2c1ccc([N+](=O)[O-])cc1` (stereo unspecified), the “diameter of the inhibition zone (DIZ)” value in the data set with Bacillus subtilis is on record as 16 mm; with Lactococcus lactis, 17 mm; in the data set on Escherichia coli it was 18 mm; in the data set with Pseudomonas aeruginosa, 17 mm; in the data set with Candida albicans, 7 mm; in the data set with Nakaseomyces glabratus it was 6 mm. Besides, the Survival in the data set on HepG2 [1] worked out at 37 days; in the data set on HeLa [3], 32 days. In addition, the results for the Activity in the data set with HepG2 [2] and with HeLa [4] were 53% and 50%, respectively. The LD50 in the data set on Mus musculus [5] amounted to 0.096 mg/kg; with Mus musculus [6] it was 0.09 mg/kg.
On to `Cc1n[nH]c2nc3c(c(=O)n12)C(c1ccc([N+](=O)[O-])cc1)C1=C(CC(C)(C)CC1=O)N3` (stereo unspecified), for which the “diameter of the inhibition zone (DIZ)” value in the data set on Bacillus subtilis turned out to be 18 mm; in the data set with Lactococcus lactis, 21 mm; in the data set with Escherichia coli, 18 mm; with Pseudomonas aeruginosa, 22 mm; in the data set with Candida albicans it was 11 mm; in the data set with Nakaseomyces glabratus, 11 mm.
On to `CSc1nc2c(c(=O)n1C)C(c1ccc([N+](=O)[O-])cc1)C1=C(CC(C)(C)CC1Cl)N2` (stereo unspecified), for which the “diameter of the inhibition zone (DIZ)” value with Bacillus subtilis is on record as 14 mm; with Lactococcus lactis it was 13 mm; in the data set on Escherichia coli, 15 mm; in the data set with Pseudomonas aeruginosa, 14 mm; in the data set on Candida albicans, 10 mm; in the data set with Nakaseomyces glabratus it was 9 mm. Besides, the Survival is 33 days with HepG2 [1] and 31 days in the data set with HeLa [3]. For the same compound, the Activity is reported as 48% in the data set with HepG2 [2] and 45% in the data set with HeLa [4]. Further, the median lethal dose (LD50) was 0.1 mg/kg in the data set on Mus musculus [5] and 0.103 mg/kg in the data set on Mus musculus [6].
As to `CCn1cc(C(=O)O)c(=O)c2ccc(C)nc21` [NALIDIXIC ACID], the “diameter of the inhibition zone (DIZ)” value in the data set with Bacillus subtilis, in the data set with Lactococcus lactis, with Escherichia coli and in the data set on Pseudomonas aeruginosa was 25 mm throughout.
Turning to `CSc1nc2c(c(=O)[nH]1)C(c1ccc([N+](=O)[O-])cc1)C1=C(CC(C)(C)CC1=O)N2[C@@H]1O[C@H](COC(C)=O)[C@@H](OC(C)=O)[C@@H]1OC(C)=O` (stereo partly specified), the “diameter of the inhibition zone (DIZ)” value with Bacillus subtilis is on record as 19 mm; in the data set on Lactococcus lactis, 20 mm; in the data set on Escherichia coli it was 21 mm; in the data set on Pseudomonas aeruginosa, 23 mm; in the data set on Candida albicans, 8 mm; with Nakaseomyces glabratus it was 9 mm.
For the compound `CSc1nc2c(c(=O)[nH]1)C(c1ccc([N+](=O)[O-])cc1)C1=C(CC(C)(C)CC1=O)N2[C@@H]1O[C@H](CO)[C@H](O)[C@H](O)[C@H]1O` (stereo partly specified), the “diameter of the inhibition zone (DIZ)” value is 21 mm in the data set on Bacillus subtilis; 20 mm with Lactococcus lactis; 22 mm with Escherichia coli; 22 mm with Pseudomonas aeruginosa; 8 mm with Candida albicans; 7 mm in the data set with Nakaseomyces glabratus.
On to `CC1(C)CC(=O)C2=C(C1)Nc1nc3[nH]nnn3c(=O)c1C2c1ccc([N+](=O)[O-])cc1` (stereo unspecified), for which the “diameter of the inhibition zone (DIZ)” value in the data set with Bacillus subtilis came out at 23 mm; in the data set on Lactococcus lactis, 18 mm; in the data set with Escherichia coli, 20 mm; with Pseudomonas aeruginosa, 19 mm; in the data set with Candida albicans it was 12 mm; in the data set with Nakaseomyces glabratus it was 10 mm.
For `CC1(C)CC(=O)C2=C(C1)Nc1nc(Nn3c(=O)c4cc5c(=O)n(Nc6nc7c(c(=O)[nH]6)C(c6ccc([N+](=O)[O-])cc6)C6=C(CC(C)(C)CC6=O)N7)c(=O)c5cc4c3=O)[nH]c(=O)c1C2c1ccc([N+](=O)[O-])cc1` (stereo unspecified), the “diameter of the inhibition zone (DIZ)” value is recorded as 22 mm in the data set on Bacillus subtilis; 25 mm in the data set with Lactococcus lactis; 23 mm in the data set on Escherichia coli; 22 mm with Pseudomonas aeruginosa; 13 mm in the data set on Candida albicans; 12 mm with Nakaseomyces glabratus. The Survival was found to be 38 days in the data set with HepG2 [1] and 29 days in the data set with HeLa [3]. Further, the Activity in the data set on HepG2 [2] was 58%; in the data set on HeLa [4], 53%. The 50% lethal dose (LD50) in the data set with Mus musculus [5] and in the data set on Mus musculus [6] was 0.099 mg/kg in each case.
`CC1(C)CC(=O)C2=C(C1)Nc1nc3[nH]ncn3c(=O)c1C2c1ccc([N+](=O)[O-])cc1` (stereo unspecified): the “diameter of the inhibition zone (DIZ)” value with Bacillus subtilis turned out to be 20 mm; in the data set on Lactococcus lactis, 20 mm; with Escherichia coli it was 19 mm; with Pseudomonas aeruginosa it was 18 mm; in the data set with Candida albicans it was 9 mm; with Nakaseomyces glabratus, 9 mm. Also, the Survival with HepG2 [1] came out at 31 days; with HeLa [3] it was 30 days. In addition, the Activity in the data set with HepG2 [2] turned out to be 55%; with HeLa [4] it was 51%. Also, the values for the LD50 in the data set with Mus musculus [5] and in the data set on Mus musculus [6] were 0.1 mg/kg and 0.098 mg/kg, respectively.
Turning to NYSTATIN, the inhibition zone (IZ) in the data set with Nakaseomyces glabratus came out at 20 mm.
Consider `CC1(C)CC(=O)C2=C(C1)Nc1nc(N/N=C\c3ccccc3)[nH]c(=O)c1C2c1ccc([N+](=O)[O-])cc1` (stereo unspecified), for which the “diameter of the inhibition zone (DIZ)” value with Bacillus subtilis is 17 mm; in the data set on Lactococcus lactis it was 18 mm; in the data set with Escherichia coli, 17 mm; in the data set with Pseudomonas aeruginosa it was 16 mm; in the data set on Candida albicans, 7 mm; in the data set with Nakaseomyces glabratus it was 6 mm.
As for `COc1ccc(/C=N\Nc2nc3c(c(=O)[nH]2)C(c2ccc([N+](=O)[O-])cc2)C2=C(CC(C)(C)CC2=O)N3)cc1` (stereo unspecified), the “diameter of the inhibition zone (DIZ)” value was determined as 15 mm in the data set on Bacillus subtilis; 16 mm in the data set with Lactococcus lactis; 17 mm in the data set on Escherichia coli; 16 mm in the data set with Pseudomonas aeruginosa; 7 mm in the data set on Candida albicans; 8 mm in the data set with Nakaseomyces glabratus.
For the compound `CSc1nc2c(c(=O)[nH]1)C(c1ccc([N+](=O)[O-])cc1)C1=C(CC(C)(C)CC1=O)N2[C@@H]1OC[C@@H](O)[C@@H](O)[C@@H]1O` (stereo partly specified), the “diameter of the inhibition zone (DIZ)” value is recorded as 20 mm with Bacillus subtilis; 18 mm with Lactococcus lactis; 24 mm with Escherichia coli; 23 mm with Pseudomonas aeruginosa; 7 mm with Candida albicans; 8 mm in the data set on Nakaseomyces glabratus. Besides, the Survival was found to be 37 days in the data set on HepG2 [1] and 38 days in the data set on HeLa [3]. Moreover, the Activity in the data set on HepG2 [2] turned out to be 60%; with HeLa [4], 66%. The 50% lethal dose (LD50) in the data set on Mus musculus [5] worked out at 0.11 mg/kg; in the data set with Mus musculus [6], 0.116 mg/kg.
In the case of `CSc1nc2c(c(=O)[nH]1)C(c1ccc([N+](=O)[O-])cc1)C1=C(CC(C)(C)CC1=O)N2[C@@H]1O[C@H](COC(C)=O)[C@@H](OC(C)=O)[C@H](OC(C)=O)[C@H]1OC(C)=O` (stereo partly specified), the “diameter of the inhibition zone (DIZ)” value amounted to 20 mm in the data set with Bacillus subtilis; 20 mm in the data set with Lactococcus lactis; 23 mm in the data set with Escherichia coli; 22 mm in the data set with Pseudomonas aeruginosa; 8 mm with Candida albicans; 8 mm in the data set on Nakaseomyces glabratus. Moreover, the Survival in the data set on HepG2 [1] turned out to be 36 days; with HeLa [3], 37 days. The Activity worked out at 66% with HepG2 [2] and 61% in the data set on HeLa [4]. In addition, the LD50 in the data set on Mus musculus [5] was 0.109 mg/kg; with Mus musculus [6], 0.111 mg/kg.
Consider `CC1(C)CC(=O)C2=C(C1)Nc1nc3n(N)c(-c4ccccc4)cn3c(=O)c1C2c1ccc([N+](=O)[O-])cc1` (stereo unspecified), for which the “diameter of the inhibition zone (DIZ)” value came out at 20 mm with Bacillus subtilis; 20 mm in the data set on Lactococcus lactis; 23 mm with Escherichia coli; 23 mm with Pseudomonas aeruginosa; 8 mm in the data set with Candida albicans; 6 mm in the data set on Nakaseomyces glabratus.
For the compound `CSc1nc2c(c(=O)[nH]1)C(c1ccc([N+](=O)[O-])cc1)C1=C(CC(C)(C)CC1=O)N2` (stereo unspecified), the “diameter of the inhibition zone (DIZ)” value was found to be 13 mm with Bacillus subtilis; 14 mm with Lactococcus lactis; 13 mm in the data set on Escherichia coli; 14 mm with Pseudomonas aeruginosa; 7 mm with Candida albicans; 8 mm in the data set with Nakaseomyces glabratus.

The record behind these values is ChEMBL document CHEMBL1649351, “Synthesis, in vitro antimicrobial and in vivo antitumor evaluation of novel pyrimidoquinolines and its nucleoside derivatives” (Eur J Med Chem, 2011).
